Sampled rows, rich in hits. Any-hit rate of the full collection: about 1.3%.
MT1-MMP act inh: inhibitors of human MT1-MMP activation. HT1080 RFP-PRO-GFP cells, GFP/RFP ratio fluorescence, overnight; percent of plate control window, DMSO zero. actives 0.061% (n = 360,000). AID 651647. GFP/RFP ratio change, % at 20 µM;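 active = GFP/RFP ratio change of at least 30% with cell ATP level not reduced by more than half and red fluorescence within 50% of control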
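Test system: HT1080 RFP-PRO-GFP cells; Benchmarks: DMSO and RFP-L50D-GFP cell wells; Timing: cells overnight before dosing, compound overnight, 37 °C, 5% CO2; Compound: one 20 µM compound dose with 1% DMSO; Read-out: GFP/RFP fluorescence ratio.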
sPLA2-III inh: Inhibits HGIII-sPLA2 liposome hydrolysis, primary screen | Q9NZ20 | QFRET BODIPY PC-A2 liposome hydrolysis, fluorescence | inhibition, % at 12.2 µM | actives 0.56% (n = 370,000) | AID 743126;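 active = inhibition above mean plus 3 SD of compounds lying within the high and low control bounds, cut at about 19% in these data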
Target sequence (Q9NZ20 whole entry, looked up): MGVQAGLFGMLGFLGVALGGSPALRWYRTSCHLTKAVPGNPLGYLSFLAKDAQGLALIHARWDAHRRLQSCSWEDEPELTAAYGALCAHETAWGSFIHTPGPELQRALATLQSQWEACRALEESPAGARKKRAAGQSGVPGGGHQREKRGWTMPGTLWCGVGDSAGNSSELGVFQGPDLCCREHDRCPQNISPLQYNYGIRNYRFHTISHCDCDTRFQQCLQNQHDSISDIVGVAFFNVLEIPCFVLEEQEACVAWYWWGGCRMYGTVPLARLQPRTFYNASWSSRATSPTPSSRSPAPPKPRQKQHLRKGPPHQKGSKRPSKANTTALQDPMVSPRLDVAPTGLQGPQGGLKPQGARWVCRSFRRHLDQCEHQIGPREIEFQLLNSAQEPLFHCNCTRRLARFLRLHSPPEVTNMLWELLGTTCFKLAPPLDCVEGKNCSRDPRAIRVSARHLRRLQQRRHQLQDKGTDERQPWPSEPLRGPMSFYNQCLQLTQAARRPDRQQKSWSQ
Efflux pump inh: blocks antifungal efflux pumps in multiplex yeast assay. S. cerevisiae Candida pump triplex, Nile Red efflux. actives 0.44% (n = 330,000). inhibition, % at 10 µM;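 active = plate passing quality check with inhibition over a set limit, or well fluorescence over plate mean plus 4 SD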;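 also: Nile Red retained in pooled yeast measured as flow cytometry median fluorescence; higher means more Nile Red kept so more efflux inhibition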
H9c2 TAG inh: inhibitors of triacylglycerol accumulation. AID 651582. H9c2 cells, Nile Red lipid (TAG) fluorescence; cells loaded with 200 µM oleic acid. actives 0.66% (n = 230,000). inhibition, % at 12.5 µM;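 active = pattern-corrected inhibition of lipid staining of at least 50% with the nuclear-stain viability signal not falling by more than 50%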
H9c2 TAG conf: triacylglycerol accumulation inhibition, confirmation. shares compounds with H9c2 TAG inh. actives 71% (n = 990). inhibition, % at 12.5 µM. H9c2 lipid accumulation, Nile Red fluorescence; cells loaded with 200 µM oleic acid;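 active = mean inhibition across replicates of 40% or more; inactive = mean inhibition below 40%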
A number is an active result; 0 = inactive; - = not tested or not shown.

SMILES | MT1-MMP act inh | sPLA2-III inh | Efflux pump inh | H9c2 TAG inh | H9c2 TAG conf
COC(=O)C1=C(C(=O)OC)C(C(=O)OC)C(C(=O)OC)C(C(=O)OC)(C(=O)OC)C(C(=O)OC)=C1C(=O)OC (configuration not stated) | 0 | 0 | - | 0 | -
O=C(/C=C/[C@H]1O[C@@H](n2ccc(=O)[nH]c2=O)[C@H](O)[C@@H]1O)NCc1cccnc1 | 0 | 0 | - | - | -
Brc1ccc(-c2csc(NNC3=NCCCCC3)n2)cc1 | 0 | 0 | 0 | 130 | 129
COc1ccc(S[C@]2(C(=O)N3CCCC3)CC(=O)N(C(=O)c3ccccc3)[C@@H]2c2ccc(OC)cc2)cc1 | - | 0 | - | - | -
CCCC(=O)OC12CCCN(C1)/C(=C/c1ccc(C#N)cc1)C2 (configuration not stated) | - | 0 | - | - | -
CCCCCc1cc(=O)oc2c(C(CCN(CC)CC)c3ccc(N(C)C)cc3)c(OC)cc(OC)c12 (configuration not stated) | 0 | 0 | 0 | 71.9 | 60.5
O=C(O)c1sccc1Oc1ccc(NS(=O)(=O)c2ccccc2)cc1 | 0 | 0 | 0 | - | -
O=C(COc1ccc(Cl)cc1Cl)NN=C1c2ccccc2-c2ccccc21 | 0 | 0 | 0 | 50.7 | 0
CCOc1c(Br)cc(CNC2CCCCCCC2)cc1OC | 0 | 0 | 0 | 70.2 | 80.0
O=C(Nc1cccc(-c2csc(Nc3cccc(C(F)(F)F)c3)n2)c1)c1cc([N+](=O)[O-])cc(C(F)(F)F)c1 | 0 | 0 | 0 | 58.1 | 56.0
Cc1ccc(NC(=O)N2CCCC2C(=O)Nc2ccc(-n3cnnn3)c(C)c2)cc1 (configuration not stated) | 0 | 0 | 0 | 0 | -
CCCS(=O)(=O)c1c(S(=O)(=O)CCC)c2cnccn2c1C(=O)c1ccc(CC)cc1 | 0 | 0 | 0 | - | -
CCCC(=O)NC(c1ccccc1OC)c1ccc2cccnc2c1O (configuration not stated) | 0 | - | 0 | 0 | -
O=C(OCc1cn(Cc2cccc(Cl)c2)nn1)N1CCOCC1 | - | 0 | - | - | -
CC(=O)Nc1cc2cc(NS(=O)(=O)c3ccc(Cl)cc3)ccc2oc1=O | 0 | 0 | 0 | 58 | 0
CCN(CC)CCC(c1cc(OC)c(OC)c(OC)c1)c1c(OC)cc(OC)c2c(C)cc(=O)oc12 (configuration not stated) | 0 | 0 | - | 0 | -
CCCCN(C(=O)CCC(=O)Nc1cc(C)on1)C(C(=O)NC(C)(C)C)c1cccc(OC)c1OC (configuration not stated) | 0 | 0 | 0 | 0 | -
Cc1cc(-n2c(C)cc(C(=O)CSc3nc4ccccc4c(=O)n3Cc3ccco3)c2C)no1 | 0 | 0 | 0 | 55.3 | 0
COc1ccc(Cl)cc1-c1cc(C(=O)NCC2CCCCC2)[nH]n1 | 0 | 0 | - | 53.5 | 0
CC(C)=CCC/C(C)=C/CNC(=O)C[C@H]1C[C@H](C(=O)N2CCCCC2)[C@@]2(CCc3ccccc3)c3[nH]c4cc(-c5ccco5)ccc4c3CCN2C1=O | 0 | - | 0 | 68.6 | 91.8
COc1ccc(C2CC3(CC(C)(C)NC(SC)=N3)Oc3cc(O)cc(C)c32)cc1 (configuration not stated) | 0 | 0 | 0 | 0 | -
O=C(NCCc1ccccc1)OCc1cn(-c2cccc(Cl)c2)nn1 | - | 0 | - | - | -
COCCCNCCCOc1ccc(Cl)cc1Br | 0 | 0 | 0 | 0 | -
Cc1ccccc1OCC(=O)Nc1sc2c(c1C#N)CC(C)(C)NC2(C)C | 0 | 0 | 0 | - | -
COc1ccc(NC(=O)O[C@@H](C)[C@@H]2CN3CCc4c([nH]c5ccc(-c6ccc(OC)cc6)cc45)[C@@H]3C[C@@H]2N(C)C(=O)Nc2ccc(OC)cc2)cc1 | 0 | 0 | - | 72 | 72
SMILES | MT1-MMP act inh | sPLA2-III inh | Efflux pump inh | H9c2 TAG inh | H9c2 TAG conf
Cc1cc(C)nc(NC(=NCCc2c[nH]c3ccccc23)NC(=O)Nc2ccc(Cl)c(Cl)c2)n1 | 0 | 0 | 0 | 67.3 | 69.6
O=C(CSc1nncs1)NCc1ccc(F)cc1 | 0 | 0 | 0 | 0 | -
O=C(NCCC1=CCCCC1)C1CCN(S(=O)(=O)N2CCCC2)CC1 | 0 | 0 | 0 | 0 | -
Cc1ccc(F)cc1NC(=O)CSc1nc(Nc2ccccc2)nc(N2CCOCC2)n1 | 0 | 0 | 0 | 0 | -
CN1CCN(C(=O)c2ccc(OCCOc3ccccc3)cc2)CC1 | 0 | - | 0 | - | -
O=C(CSc1nc(Nc2ccccc2)nc(N2CCOCC2)n1)N1CCCC1 | 0 | 0 | 0 | 71.3 | 40.9
Cc1nn2c(NCc3ccccn3)c3c(nc2c1-c1ccccc1)CCC3 | 0 | 0 | 0 | 61 | 40
Cn1nnnc1Sc1ncnc2scc(-c3cccc(S(C)(=O)=O)c3)c12 | 0 | 0 | 0 | 60 | 57
COc1cccc2sc(Nc3nc(-c4cc5ccccc5oc4=O)cs3)nc12 | 0 | 0 | 0 | 57.7 | 86.8
Cc1ccc(C(=O)OCC(=O)Nc2cccc(S(=O)(=O)NC3=NCCCCC3)c2)c(C)c1 | 0 | 0 | 0 | 78 | 0
CCN(CC)CCN(C(=O)Cn1nnc(-c2ccc(C)o2)n1)C(C(=O)NC(C)(C)C)c1cccs1 (configuration not stated) | 0 | 0 | 0 | 0 | -
CC1(C(=O)Nc2cccc(Oc3ccccc3)c2)Cc2c(-c3ccc4c(c3)OCO4)ccnc2O1 (configuration not stated) | 0 | 0 | - | 63.1 | 46.7
CCC(C)(C)NC(=O)C(c1ccc(OC)cc1)N(Cc1cccs1)C(=O)CCC(=O)Nc1cc(C)on1 (configuration not stated) | 0 | 0 | 0 | 72 | 68
CC(C)NC(=O)N(C)C[C@H]1Oc2cc(C#Cc3ccc(F)cc3)ccc2S(=O)(=O)N([C@H](C)CO)C[C@H]1C | 0 | 0 | - | 56 | 63
O=C(CN(Cc1ccco1)C(=O)c1cccc(Cl)c1)Nc1c(Cl)cc(Cl)cc1Cl | 0 | 0 | 0 | 53.3 | 0
CC1CC(C)CN(C(=O)COC(=O)c2ccc(S(=O)(=O)N(C)c3ccccc3)cc2)C1 (configuration not stated) | 0 | 0 | 0 | 0 | -
CN(Cc1cn(-c2ccccc2)nc1-c1cc2ccccc2o1)C(=O)CCC(=O)O | 0 | 0 | 0 | 0 | -
NC(Cc1ccc(C(F)(F)F)cc1)c1csc(Nc2ccc(C(=O)NCCCO)cn2)n1 (configuration not stated) | 0 | 0 | - | 57.5 | 0
COc1ccc(C(=O)Nc2ccc(Cl)cc2C(=O)NCc2ccco2)cc1OC | 0 | 0 | 0 | 52.0 | 0
CC(C)C[C@H](CO)N(Cc1ccccc1)S(=O)(=O)N(Cc1ccccc1)[C@@H](CO)CC(C)C | 0 | 0 | 0 | 55.6 | 45.9
S=c1[nH]nc(-c2ccncc2)n1/N=C/C=C/c1ccco1 | 0 | 0 | 0 | 0 | -
COC(=O)c1nn(-c2ccc(OC)cc2)c(=O)cc1Sc1ccc(C)cc1 | 0 | 0 | 0 | - | -
O=C(CN(C(=O)CNC(=O)c1ccco1)c1ccc(F)cc1)NC1CCCCC1 | 0 | 0 | 0 | - | -
O[C@H]1CN(CC2CCCCC2)[C@@H](c2ccc(Cl)cc2)C[C@@H]1n1cc(-c2ccc(F)cc2)nn1 | 0 | 0 | - | 51.4 | 64.0

Screening data from PubChem.
